The record followed here is ChEMBL document CHEMBL1165888, “Synthesis and study of antiproliferative activity of novel thienopyrimidines on glioblastoma cells” (Eur J Med Chem, 2010).

The subject of this assay is DBTRG-05MG. Nature of the assay: Cytotoxicity against human DBTRG-05MG cells after 72 hrs by MTT assay. Type of assay: functional, cell-based. The gist of the method: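 DBTRG.05-MG cells were grown in RPMI 1640 with 10% heat-inactivated FCS at 37 °C and 5% CO₂. They were seeded at 6×10^3 per well, cultured 72 h, then exposed 72 h to serial dilutions in DMSO (≤1%, ≤200 μM). Viability was read by MTT (0.5 mg/mL, 37 °C), DMSO-solubilized, A570/630, as % of untreated wells. IC50 came from curves; triplicates, mean ± SD.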
Compound `CN(C)c1ncnc2sc3c(c12)CCCC3` returned an IC50 of 149 µM. With `COc1ccc(Nc2ncnc3sc4c(c23)CCCC4)cc1`, it took 152 µM to reach half-maximal inhibition (IC50). This IC50 and that of the compound before are within 1.5-fold of each other. `COc1ccccc1Nc1ncnc2sc3c(c12)CCCC3` displayed an IC50 of 571 µM. Under `COc1ccccc1Nc1ncnc2sc3ccccc3c12` stands 41.2 µM. For the compound `Cc1ccccc1Nc1ncnc2sc3ccccc3c12`, the IC50 was 61.8 µM.

The compound `CN(C)c1ncnc2sc3ccccc3c12` gave an IC50 of 138 µM. This IC50 is about 2.2-fold higher than that of the compound before. In turn, `c1ccc(Nc2ncnc3sc4c(c23)CCCC4)cc1` had an IC50 of 585 µM.

Take `COc1ccc(Nc2ncnc3sc4ccccc4c23)cc1`: the IC50 amounted to 117 µM. This IC50 is about 5-fold lower than that of the compound before. Compound `c1ccc(Nc2ncnc3sc4ccccc4c23)cc1` returned an IC50 of 109 µM.

`Cc1ccccc1Nc1ncnc2sc3c(c12)CCCC3` gave an IC50 of 474 µM.
